Data: ChEMBL document CHEMBL3861950, “Design, synthesis and evaluation of novel 19F magnetic resonance sensitive protein tyrosine phosphatase inhibitors” (Medchemcomm, 2016)

Key:
[1] = Inhibition of recombinant Mycobacterium tuberculosis PTPB using pNPP as substrate by spectrophotometric method
Procedure, shortened: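 Recombinant enzyme made in-house. Substrate pNPP in 50 mM 3,3-dimethylglutarate buffer, pH 7.0, with 1 mM EDTA and 150 mM NaCl, at 25 °C, screened in 96-well format. p-Nitrophenol product read at 405 nm. Non-enzymatic pNPP hydrolysis was corrected using a control without enzyme.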

[2] = target: T1, Tyrosine-protein phosphatase non-receptor type 11 (Homo sapiens, UniProt Q06124); experiment: Inhibition of recombinant SHP2 (unknown origin) using pNPP as substrate by spectrophotometric method
T1 sequence (Q06124 whole entry): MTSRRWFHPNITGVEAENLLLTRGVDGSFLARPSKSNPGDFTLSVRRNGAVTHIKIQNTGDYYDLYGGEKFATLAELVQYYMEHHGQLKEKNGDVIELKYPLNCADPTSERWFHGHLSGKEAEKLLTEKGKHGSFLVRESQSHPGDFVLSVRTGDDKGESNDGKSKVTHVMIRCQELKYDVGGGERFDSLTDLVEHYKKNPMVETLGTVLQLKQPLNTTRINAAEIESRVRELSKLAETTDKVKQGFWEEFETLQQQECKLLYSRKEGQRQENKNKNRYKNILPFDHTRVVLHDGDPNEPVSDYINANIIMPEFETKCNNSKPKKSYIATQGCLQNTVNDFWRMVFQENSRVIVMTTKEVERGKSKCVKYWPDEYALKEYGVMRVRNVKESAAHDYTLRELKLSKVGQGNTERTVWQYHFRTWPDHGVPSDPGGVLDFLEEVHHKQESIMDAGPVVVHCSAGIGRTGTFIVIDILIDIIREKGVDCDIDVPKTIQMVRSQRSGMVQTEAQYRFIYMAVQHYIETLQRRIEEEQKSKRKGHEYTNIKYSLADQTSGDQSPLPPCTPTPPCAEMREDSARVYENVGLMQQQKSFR
Procedure, shortened: (§1)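 Recombinant PTP prepared in-house, assayed with pNPP substrate in 50 mM 3,3-dimethylglutarate buffer pH 7.0 containing 1 mM EDTA and 150 mM NaCl at 25 °C, in 96-well format. p-Nitrophenol product was quantified by absorbance at 405 nm. Non-enzymatic pNPP hydrolysis was corrected using a no-enzyme control.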

[3] = target: T2, Tyrosine-protein phosphatase non-receptor type 1 (Homo sapiens, UniProt P18031); experiment: Inhibition of recombinant PTP1B (unknown origin) using pNPP as substrate by spectrophotometric method; procedure, shortened: as §1
T2 sequence (P18031 whole entry): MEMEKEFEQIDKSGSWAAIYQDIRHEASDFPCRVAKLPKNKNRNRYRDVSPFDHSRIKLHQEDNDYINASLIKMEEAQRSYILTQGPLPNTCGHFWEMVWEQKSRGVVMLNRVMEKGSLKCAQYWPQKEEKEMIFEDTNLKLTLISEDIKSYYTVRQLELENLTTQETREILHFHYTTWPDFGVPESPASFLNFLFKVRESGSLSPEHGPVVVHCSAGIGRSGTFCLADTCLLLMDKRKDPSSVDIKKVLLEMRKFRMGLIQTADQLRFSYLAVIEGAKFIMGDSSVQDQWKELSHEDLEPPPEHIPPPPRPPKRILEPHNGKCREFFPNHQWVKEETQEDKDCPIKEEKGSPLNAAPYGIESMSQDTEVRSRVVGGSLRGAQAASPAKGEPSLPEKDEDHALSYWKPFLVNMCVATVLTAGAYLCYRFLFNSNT

[4] = target: T3, Receptor-type tyrosine-protein phosphatase C (Homo sapiens, UniProt P08575); experiment: Inhibition of recombinant CD45 (unknown origin) using pNPP as substrate by spectrophotometric method; procedure, shortened: as §1
T3 sequence (P08575 whole entry): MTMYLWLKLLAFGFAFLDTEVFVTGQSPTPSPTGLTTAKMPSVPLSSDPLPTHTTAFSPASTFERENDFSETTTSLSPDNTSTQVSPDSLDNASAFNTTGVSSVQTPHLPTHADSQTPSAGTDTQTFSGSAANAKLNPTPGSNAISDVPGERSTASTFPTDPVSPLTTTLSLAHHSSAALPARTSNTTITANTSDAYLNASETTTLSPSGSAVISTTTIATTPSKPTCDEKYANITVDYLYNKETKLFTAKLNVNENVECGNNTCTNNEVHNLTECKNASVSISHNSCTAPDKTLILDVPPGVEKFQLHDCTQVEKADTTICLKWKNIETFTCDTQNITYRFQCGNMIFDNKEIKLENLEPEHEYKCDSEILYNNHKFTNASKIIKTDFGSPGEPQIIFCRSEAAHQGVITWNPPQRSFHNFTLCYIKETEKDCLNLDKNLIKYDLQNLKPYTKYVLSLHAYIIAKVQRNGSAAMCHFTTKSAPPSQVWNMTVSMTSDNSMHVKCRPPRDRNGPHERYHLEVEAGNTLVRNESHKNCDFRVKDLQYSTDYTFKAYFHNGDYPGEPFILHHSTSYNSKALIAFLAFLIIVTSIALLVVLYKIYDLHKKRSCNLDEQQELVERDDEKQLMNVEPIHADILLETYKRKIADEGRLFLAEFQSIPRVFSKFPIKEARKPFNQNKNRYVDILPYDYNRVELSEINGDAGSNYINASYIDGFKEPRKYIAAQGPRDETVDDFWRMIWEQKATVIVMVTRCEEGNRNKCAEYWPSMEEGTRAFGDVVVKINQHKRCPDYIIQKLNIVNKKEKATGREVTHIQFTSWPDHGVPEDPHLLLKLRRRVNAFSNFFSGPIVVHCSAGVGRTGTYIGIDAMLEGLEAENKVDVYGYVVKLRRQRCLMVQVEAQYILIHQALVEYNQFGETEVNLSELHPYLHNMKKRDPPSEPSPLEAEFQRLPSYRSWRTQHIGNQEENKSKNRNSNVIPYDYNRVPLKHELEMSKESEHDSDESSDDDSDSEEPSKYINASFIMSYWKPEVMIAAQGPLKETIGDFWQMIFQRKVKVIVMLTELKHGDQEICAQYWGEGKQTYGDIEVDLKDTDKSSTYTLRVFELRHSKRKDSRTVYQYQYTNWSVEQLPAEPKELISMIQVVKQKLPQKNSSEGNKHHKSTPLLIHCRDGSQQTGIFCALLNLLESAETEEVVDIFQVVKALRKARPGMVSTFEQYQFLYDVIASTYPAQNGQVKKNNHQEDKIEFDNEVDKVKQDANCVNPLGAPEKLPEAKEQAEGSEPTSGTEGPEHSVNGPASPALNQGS

[5] = target: T4, Tyrosine-protein phosphatase non-receptor type 22 (Homo sapiens, UniProt Q9Y2R2); experiment: Inhibition of recombinant LYP (unknown origin) using pNPP as substrate by spectrophotometric method; procedure, shortened: as §1
T4 sequence (Q9Y2R2 whole entry): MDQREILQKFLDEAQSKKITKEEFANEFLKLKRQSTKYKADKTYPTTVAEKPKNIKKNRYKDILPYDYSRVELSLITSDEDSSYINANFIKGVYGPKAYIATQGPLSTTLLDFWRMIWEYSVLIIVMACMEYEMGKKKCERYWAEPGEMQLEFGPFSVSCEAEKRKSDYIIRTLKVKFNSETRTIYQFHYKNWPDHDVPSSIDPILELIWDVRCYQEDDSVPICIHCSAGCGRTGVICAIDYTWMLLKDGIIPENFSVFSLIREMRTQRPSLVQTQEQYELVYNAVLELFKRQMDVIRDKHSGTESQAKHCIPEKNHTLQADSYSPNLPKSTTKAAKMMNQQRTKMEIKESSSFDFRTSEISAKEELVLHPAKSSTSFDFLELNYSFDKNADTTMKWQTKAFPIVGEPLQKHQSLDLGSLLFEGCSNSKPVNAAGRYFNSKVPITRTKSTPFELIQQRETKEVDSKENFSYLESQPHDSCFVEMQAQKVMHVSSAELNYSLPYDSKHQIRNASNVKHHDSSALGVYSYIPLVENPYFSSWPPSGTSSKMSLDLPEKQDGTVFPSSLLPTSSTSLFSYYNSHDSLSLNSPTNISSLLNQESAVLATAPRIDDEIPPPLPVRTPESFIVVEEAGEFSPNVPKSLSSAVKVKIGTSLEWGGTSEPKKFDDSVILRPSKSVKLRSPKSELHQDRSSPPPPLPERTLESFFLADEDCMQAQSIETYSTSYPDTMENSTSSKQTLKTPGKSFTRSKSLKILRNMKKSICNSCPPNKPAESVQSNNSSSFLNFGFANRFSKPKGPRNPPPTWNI

[6] = target: Tyrosine-protein phosphatase non-receptor type 13 (Homo sapiens, UniProt Q12923); experiment: Inhibition of recombinant FAP1 (unknown origin) using pNPP as substrate by spectrophotometric method; procedure, shortened: as §1
Sequence of Tyrosine-protein phosphatase non-receptor type 13 (Q12923 whole entry): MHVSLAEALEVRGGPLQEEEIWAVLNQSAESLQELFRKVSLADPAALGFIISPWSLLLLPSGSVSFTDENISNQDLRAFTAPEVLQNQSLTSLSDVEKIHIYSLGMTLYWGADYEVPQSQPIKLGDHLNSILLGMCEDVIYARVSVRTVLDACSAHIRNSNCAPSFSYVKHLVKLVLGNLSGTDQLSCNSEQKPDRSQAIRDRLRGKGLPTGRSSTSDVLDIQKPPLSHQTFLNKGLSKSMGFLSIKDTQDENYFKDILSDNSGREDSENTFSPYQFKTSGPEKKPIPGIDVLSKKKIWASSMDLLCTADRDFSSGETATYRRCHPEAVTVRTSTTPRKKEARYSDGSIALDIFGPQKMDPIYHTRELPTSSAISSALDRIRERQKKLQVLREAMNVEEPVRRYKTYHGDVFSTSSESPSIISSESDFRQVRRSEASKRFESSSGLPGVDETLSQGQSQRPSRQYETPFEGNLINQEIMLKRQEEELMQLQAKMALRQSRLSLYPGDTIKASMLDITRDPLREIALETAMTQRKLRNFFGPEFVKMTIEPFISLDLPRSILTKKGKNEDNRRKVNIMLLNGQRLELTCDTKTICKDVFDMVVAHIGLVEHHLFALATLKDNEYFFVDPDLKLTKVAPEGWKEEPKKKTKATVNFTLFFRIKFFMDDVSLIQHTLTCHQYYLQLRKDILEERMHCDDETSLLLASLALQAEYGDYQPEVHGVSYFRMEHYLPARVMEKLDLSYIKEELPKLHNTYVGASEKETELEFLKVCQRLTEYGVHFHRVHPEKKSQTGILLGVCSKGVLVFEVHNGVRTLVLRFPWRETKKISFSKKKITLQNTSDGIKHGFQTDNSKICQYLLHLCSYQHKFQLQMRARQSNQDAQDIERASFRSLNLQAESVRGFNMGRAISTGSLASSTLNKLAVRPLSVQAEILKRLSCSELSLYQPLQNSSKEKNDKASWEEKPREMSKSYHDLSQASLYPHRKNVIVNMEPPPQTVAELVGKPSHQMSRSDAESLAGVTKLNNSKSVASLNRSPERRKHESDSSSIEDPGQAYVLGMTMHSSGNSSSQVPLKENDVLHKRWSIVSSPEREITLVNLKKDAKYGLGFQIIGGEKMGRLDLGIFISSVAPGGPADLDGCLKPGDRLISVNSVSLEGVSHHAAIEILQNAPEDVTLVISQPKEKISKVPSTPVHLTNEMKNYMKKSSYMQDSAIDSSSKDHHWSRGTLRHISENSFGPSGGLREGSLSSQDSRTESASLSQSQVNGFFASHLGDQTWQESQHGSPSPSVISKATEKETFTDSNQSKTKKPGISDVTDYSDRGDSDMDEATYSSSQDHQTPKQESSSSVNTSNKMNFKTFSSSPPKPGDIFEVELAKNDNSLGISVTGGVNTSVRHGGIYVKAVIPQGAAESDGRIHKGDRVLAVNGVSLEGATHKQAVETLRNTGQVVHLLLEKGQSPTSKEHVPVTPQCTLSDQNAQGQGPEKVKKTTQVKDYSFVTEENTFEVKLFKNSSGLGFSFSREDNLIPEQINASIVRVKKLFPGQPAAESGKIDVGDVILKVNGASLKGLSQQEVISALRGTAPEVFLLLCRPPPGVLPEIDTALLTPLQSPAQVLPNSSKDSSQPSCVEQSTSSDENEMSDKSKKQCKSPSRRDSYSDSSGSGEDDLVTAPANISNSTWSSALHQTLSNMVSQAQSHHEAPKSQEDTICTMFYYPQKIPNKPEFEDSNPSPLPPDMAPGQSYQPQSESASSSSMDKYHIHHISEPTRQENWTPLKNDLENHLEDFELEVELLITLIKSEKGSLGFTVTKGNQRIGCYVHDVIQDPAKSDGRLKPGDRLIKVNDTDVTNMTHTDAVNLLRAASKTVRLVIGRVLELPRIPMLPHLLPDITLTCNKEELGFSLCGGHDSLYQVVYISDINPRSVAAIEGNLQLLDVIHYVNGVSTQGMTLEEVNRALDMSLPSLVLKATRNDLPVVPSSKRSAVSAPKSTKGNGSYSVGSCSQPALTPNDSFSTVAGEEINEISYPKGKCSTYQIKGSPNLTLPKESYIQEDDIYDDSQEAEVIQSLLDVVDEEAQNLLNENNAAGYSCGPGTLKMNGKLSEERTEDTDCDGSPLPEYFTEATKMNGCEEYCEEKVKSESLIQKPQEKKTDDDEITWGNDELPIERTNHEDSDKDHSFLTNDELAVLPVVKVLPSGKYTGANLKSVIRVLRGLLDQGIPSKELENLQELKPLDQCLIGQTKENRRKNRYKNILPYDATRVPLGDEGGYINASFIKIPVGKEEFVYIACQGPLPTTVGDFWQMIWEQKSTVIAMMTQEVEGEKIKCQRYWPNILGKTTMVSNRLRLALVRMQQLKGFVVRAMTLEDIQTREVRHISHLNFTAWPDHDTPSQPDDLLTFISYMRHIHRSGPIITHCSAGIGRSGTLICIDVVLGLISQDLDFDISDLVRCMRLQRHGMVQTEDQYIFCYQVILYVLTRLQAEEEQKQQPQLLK

O=C(COc1ccc2cc(C(O)(C(F)(F)F)C(F)(F)F)c(O)cc2c1)N1c2ccccc2Sc2ccccc21
IC50 [1]: 2.9 µM
IC50 [2]: 3.2 µM
IC50 [3]: 6.6 µM
IC50 [4]: 2.8 µM
IC50 [5]: 3.4 µM
IC50 [6]: 2.2 µM

O=C(COc1ccc2cc(C(O)(C(F)(F)F)C(F)(F)F)c(O)cc2c1)Nc1ccc(N2CCOCC2)cc1
IC50 [1]: > 20 µM
IC50 [2]: > 20 µM
IC50 [3]: > 20 µM
IC50 [4]: > 20 µM
IC50 [5]: > 20 µM
IC50 [6]: > 20 µM

O=C(COc1ccc2cc(C(O)(C(F)(F)F)C(F)(F)F)c(O)cc2c1)N(c1ccccc1)c1ccccc1
IC50 [1]: > 20 µM
IC50 [2]: 19.5 µM
IC50 [3]: > 20 µM
IC50 [4]: 14.9 µM
IC50 [5]: 20.6 µM
IC50 [6]: 12.4 µM

O=C(COc1ccc2cc(C(O)(C(F)(F)F)C(F)(F)F)c(O)cc2c1)Nc1cccc2ccccc12
IC50 [1]: 4.7 µM
IC50 [2]: > 20 µM
IC50 [3]: > 20 µM
IC50 [4]: 29.1 µM
IC50 [5]: > 20 µM
IC50 [6]: > 20 µM

O=C(COc1ccc2cc(C(O)(C(F)(F)F)C(F)(F)F)c(O)cc2c1)NCc1ccccc1
IC50 [1]: > 20 µM
IC50 [2]: > 20 µM
IC50 [3]: > 20 µM
IC50 [4]: > 20 µM
IC50 [5]: > 20 µM
IC50 [6]: > 20 µM

Oc1cc2ccccc2cc1C(O)(C(F)(F)F)C(F)(F)F
IC50 [1]: 106 µM
IC50 [2]: 115 µM
IC50 [3]: 260 µM
IC50 [4]: 112 µM
IC50 [5]: 134 µM
IC50 [6]: 128 µM

CCN(CC)C(=O)COc1ccc2cc(C(O)(C(F)(F)F)C(F)(F)F)c(O)cc2c1
IC50 [1]: > 20 µM
IC50 [2]: > 20 µM
IC50 [3]: > 20 µM
IC50 [4]: > 20 µM
IC50 [5]: > 20 µM
IC50 [6]: > 20 µM

COc1ccc(CNC(=O)COc2ccc3cc(C(O)(C(F)(F)F)C(F)(F)F)c(O)cc3c2)cc1OC
IC50 [1]: 18.1 µM
IC50 [2]: > 20 µM
IC50 [3]: > 20 µM
IC50 [4]: > 20 µM
IC50 [5]: > 20 µM
IC50 [6]: > 20 µM

Oc1c(C(O)(C(F)(F)F)C(F)(F)F)ccc2ccccc12
IC50 [1]: > 500 µM
IC50 [2]: > 500 µM
IC50 [3]: > 500 µM
IC50 [4]: > 500 µM
IC50 [5]: > 500 µM
IC50 [6]: > 500 µM

O=C(COc1ccc2cc(C(O)(C(F)(F)F)C(F)(F)F)c(O)cc2c1)Nc1ccccc1
IC50 [1]: 14.4 µM
IC50 [2]: 19 µM
IC50 [4]: > 20 µM
IC50 [5]: > 20 µM
IC50 [6]: > 20 µM
